# Article PMC8925131 (Experimental cell research, 2021)
# Columns and labels:
# mutant KRas CRC cells = assay: Growth of mutant KRas CRC cells; type: cell-based; conditions: mutant KRas CRC cells (Figure S12C)
# wild type KRas CRC cells = assay: Growth of wild type KRas CRC cells; type: cell-based; conditions: wild type KRas CRC cells (Figure S12C)
# mutant BRaf CRC cells = assay: Growth of mutant BRaf CRC cells; type: cell-based; conditions: mutant BRaf CRC cells (Figure S12C)
# [1] = target: T1, Plekha7 (D175K) PH domain (Homo sapiens, UniProt Q6IQ23, D175K); assay: Isothermal titration calorimetry; type: binding; conditions: ITC, diC8-PI, D175K mutant versus wild-type PH domain
# T1 sequence (Q6IQ23 164-298 D175K): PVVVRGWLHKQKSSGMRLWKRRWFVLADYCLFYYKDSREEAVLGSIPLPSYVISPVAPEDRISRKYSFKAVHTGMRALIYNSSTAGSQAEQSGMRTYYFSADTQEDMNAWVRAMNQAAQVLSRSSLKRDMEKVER
# Summary of the method: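 Human Plekha7 PH domain (residues 164–298, D175K mutant alongside wild type) was GST-vector expressed in E. coli BL21. ITC was run at 23 °C: 50 µM PH domain titrated with 0.5–1.0 mM diC8-phosphoinositides (PI(3,4)P2, PI(3,5)P2, PI(4,5)P2, PI(3,4,5)P3) in 30 mM NaCl, 15 mM Tris pH 7.6, 0.2 mM TCEP. Integrated heats were fit to a single-site model for Kd, reported as mean with SD.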
# [2] = target: Plekha7-GFP (Pleckstrin homology domain containing, family A member 7, GFP fusion) (human) (UniProt Q6IQ23); assay: FRET or BRET
# Chain of Plekha7-GFP (Pleckstrin homology domain containing, family A member 7, GFP fusion) (human) (Q6IQ23 whole entry, the tested form may be a part): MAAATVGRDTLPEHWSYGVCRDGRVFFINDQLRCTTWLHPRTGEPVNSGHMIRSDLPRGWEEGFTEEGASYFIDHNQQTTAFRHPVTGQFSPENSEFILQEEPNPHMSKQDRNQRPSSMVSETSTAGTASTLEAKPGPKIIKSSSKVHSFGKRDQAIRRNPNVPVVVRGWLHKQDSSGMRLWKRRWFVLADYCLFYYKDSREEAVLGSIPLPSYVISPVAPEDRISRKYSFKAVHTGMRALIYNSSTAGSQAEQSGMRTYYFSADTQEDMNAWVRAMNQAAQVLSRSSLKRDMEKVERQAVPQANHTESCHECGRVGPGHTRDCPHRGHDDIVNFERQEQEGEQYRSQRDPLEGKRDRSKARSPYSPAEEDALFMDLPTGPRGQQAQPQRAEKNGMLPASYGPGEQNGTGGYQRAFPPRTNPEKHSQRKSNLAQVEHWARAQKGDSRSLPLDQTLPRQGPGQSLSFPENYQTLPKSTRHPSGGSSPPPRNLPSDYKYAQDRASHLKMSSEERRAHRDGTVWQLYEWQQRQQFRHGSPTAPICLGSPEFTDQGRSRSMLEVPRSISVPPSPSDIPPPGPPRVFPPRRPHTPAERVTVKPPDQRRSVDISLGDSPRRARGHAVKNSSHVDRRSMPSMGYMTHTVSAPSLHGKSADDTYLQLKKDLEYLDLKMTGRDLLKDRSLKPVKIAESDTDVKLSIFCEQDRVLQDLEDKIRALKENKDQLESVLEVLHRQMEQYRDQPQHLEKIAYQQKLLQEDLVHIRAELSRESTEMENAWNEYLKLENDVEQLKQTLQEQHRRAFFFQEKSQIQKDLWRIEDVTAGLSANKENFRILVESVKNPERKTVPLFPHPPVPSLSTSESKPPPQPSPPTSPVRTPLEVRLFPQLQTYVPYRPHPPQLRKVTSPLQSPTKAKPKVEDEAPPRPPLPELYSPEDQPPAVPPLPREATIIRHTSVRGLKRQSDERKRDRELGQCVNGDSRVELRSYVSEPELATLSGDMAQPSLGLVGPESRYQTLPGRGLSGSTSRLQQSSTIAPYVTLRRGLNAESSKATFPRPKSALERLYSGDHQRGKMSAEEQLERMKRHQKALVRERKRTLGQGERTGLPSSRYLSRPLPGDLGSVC
Molecule,inhibition of mutant KRas CRC cell growth (mutant KRas CRC cells),effect on growth of wild type KRas CRC cells (wild type KRas CRC cells),increase in affinity for Plekha7 (D175K) compared with the wild-type protein [1] [fold],further results
CCCCCCCCCCCCCCCCCCOC[C@H](COP(=O)(O)OC1C(O)[C@@H](O)C(O)C[C@H]1O)OC (stereo partly drawn) [DPIEL],selective inhibition,without affecting the growth,–,–
"CC1(C)Oc2ccc(-c3csc(Cn4nc(CCO)c5ccccc5c4=O)n3)cc2O1 [PHT-7704, 2-((4-(2,2-dimethylbenzo[d][1,3]dioxol-5-yl)thiazol-2-yl)methyl)-4-(2-hydroxyethyl)phthalazin-1(2H)-one]",selective inhibition,without affecting the growth,–,inhibition of growth of mutant BRaf CRC cells (mutant BRaf CRC cells): inhibited the growth
"CCCCCCCC(=O)OC[C@H](COP(=O)(O)O[C@H]1[C@H](O)[C@@H](O)[C@H](OP(=O)(O)O)[C@@H](OP(=O)(O)O)[C@H]1O)OC(=O)CCCCCCC [PI(3,4)P2]",–,–,10,–
"CCCCCCCC(=O)OC[C@H](COP(=O)(O)O[C@H]1[C@H](O)[C@@H](OP(=O)(O)O)[C@H](OP(=O)(O)O)[C@@H](OP(=O)(O)O)[C@H]1O)OC(=O)CCCCCCC [PI(3,4,5)P3]",–,–,10,–
"CCCCCCCC(=O)OC[C@H](COP(=O)(O)O[C@@H]1[C@H](O)[C@H](O)[C@@H](OP(=O)(O)O)[C@H](OP(=O)(O)O)[C@H]1O)OC(=O)CCCCCCC [PI(4,5)P2]",–,–,–,change of affinity for Plekha7 (D175K) compared with wild-type [1]: did not change
wild-type KRas-RFP (from UniProt P01116 1-189) (natural protein),–,–,–,average fluorescence lifetime of Plekha7-GFP [2]: 1.9 ns
